Data reported in PubChem BioAssay AID624073 (Broad Institute, 2012).
Active and inactive are the calls of the source.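 How the source made its calls: active means fitted OD600 growth curve drops 35% below untreated wells at up to twice the top tested dose; inconclusive means flat curve with 30 to 70% drop, or poor fit; inactive means the rest, including rising growth signal.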

Test system: not listed separately
Assay: P. aeruginosa PAK growth delay under chelation, dose response, whole organism, PAK strain, OD600, EDDHA, dry powder, set 3 (AID 624073)
Conditions: P. aeruginosa PAK growth with EDDHA, OD600, 28 h; at 100 µM (top of the series)
Summary of the method: (§1)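 System – Pseudomonas aeruginosa PAK wild-type strain, whole bacterial cells · Medium – succinate M9 medium, pH 7.0 · Also added – EDDHA 2 µM · Doses – dose series, 100 µM to 15 nM final · Incubation – 28 h exposure at 30 °C · Evaluation – growth by OD600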

Q: Which activity change, negative = inhibition does the source give for `CCCCC(C#N)c1ccc(F)cn1` (stereo unspecified) here?
A: -13.8% (inactive)

Q: With `COCCC(C#N)c1ccc(F)cc1` (stereo unspecified) as the compound, how does the activity change, negative = inhibition read?
A: 1.49% (inactive)

Q: For `COCCNC(C#N)c1ccc(Cl)cc1` (stereo unspecified), which activity change, negative = inhibition is on record?
A: -2.37% (inactive)

Test system: P. aeruginosa PAK growth with EDDHA, OD600, 28 h
Assay: as above
Conditions: not given
Summary of the method: as §1

Q: With `N#CC(c1cccc(Cl)n1)c1ccc(Cl)cc1F` (stereo unspecified) as the compound, how does the AC35 read?
A: 47.5 µM

Q: Which AC35 does the source give for `N#CC(c1ccc(F)cc1)c1cccc(C(F)(F)F)n1` (stereo unspecified) here?
A: 15.4 µM

Q: Which AC35 does the source give for `N#CC(c1ccc(Cl)cc1)c1ncccc1Cl` (stereo unspecified) here?
A: 77.8 µM

Q: Which AC35 does the source give for `N#CC(c1ccc(Cl)cc1)c1cccc(C(F)(F)F)n1` (stereo unspecified) here?
A: 12.8 µM

Q: With `CCCCC(c1ccc(Cl)cc1)c1nn[nH]n1` (stereo unspecified) as the compound, how does the AC35 read?
A: > 100 µM (inactive)

Q: For `N#CC(c1ccc(Cl)cc1)c1cccc(Cl)n1` (stereo unspecified), which AC35 is on record?
A: 40.9 µM

Q: Which AC35 does the source give for `N#CC(c1ccc(Cl)cc1)c1ccc(Cl)cn1` (stereo unspecified) here?
A: 87.7 µM

Q: For `N#CC(c1cccc(C(F)(F)F)n1)c1ccc(Cl)cc1F` (stereo unspecified), which AC35 is on record?
A: 13.7 µM
